Measurements from PubChem BioAssay.
Activity calls are given as the source filed them.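 Rule for the calls, unless noted: active = duplicate-averaged activation above buffer control mean plus 5 SD of those controls; inactive = the rest.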

system: not listed separately; assay: thallium flux activation in parental CHO cells, counter-screen for KCNQ1 potentiator project (AID 493006); settings: parental CHO-K1 cells, FluxOR thallium flux, at 10 µM; active compounds read high;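 for activation: fluorescence ratio of max minus min over baseline after K+ and Tl+ depolarization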
How it was run: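 Assay system: parental CHO-K1 cells lacking KCNQ1, loaded with FluxOR thallium dye; timing: dye 90 min RT, compound 20 min RT; signal: kinetic thallium-flux fluorescence; repeats: duplicate wells per compound, percent values averaged; benchmarks: buffer and R-L3 controls; reagent: Potassium/thallium depolarization pulse; read-out: fluorescence change ratio scaled 0% buffer, 100% R-L3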

| SMILES | outcome | activation |
| --- | --- | --- |
| CCOC(=O)c1sc(C)nc1C1CCN(C(=O)OCC)CC1 | inactive |  |
| NNc1nc2ccc(Cl)cc2s1 | inactive |  |
| Cc1cccc(C(=O)Oc2csc(=S)n2C(=O)c2cccc(C)c2)c1 |  | 139% (active) |
| CCOC(=O)C(C)Oc1cccc2c(=O)n(CC(=O)NCc3ccc4c(c3)OCO4)ccc12 (stereo not given) | inactive |  |
| Cc1noc(C)c1COc1ccc(CC(=O)NCc2ccccc2)cc1 | inactive |  |
| CCOC(=O)c1cnc(SCC(=O)Nc2nc(C)c(C)s2)nc1N | inactive |  |
| O=C(COC(=O)C1C2CC3OC(=O)C1C3C2)Nc1ccc(Cl)cc1 (stereo not given) | inactive |  |
| Cc1ccc(C(=O)Nc2nnn(C)n2)cc1 | inactive |  |
| O=C(NC(=S)N1CCN(C/C=C/c2ccccc2)CC1)c1ccc(F)cc1 |  | 190% (active) |
| Cn1c(=O)c2c(SC3CCCC3)nc(C3CC3)nc2n(C)c1=O | inactive |  |
| CC(C)(C)c1ccc(C(=O)NC(=S)Nc2nc3c(s2)CCCC3)cc1 |  | 210% (active) |
| CCOC(=O)c1c(N2C(=O)Nc3ccccc3N2O)n[nH]c1-c1cccc(Cl)c1 | inactive |  |
| Cc1c(CN(C)C)c2c(n1C)C(=O)c1ccc(Br)cc1-2 |  | 146% (active) |
| COc1ccc(N2CCN(C(=S)NC(=O)c3cccs3)CC2)c([N+](=O)[O-])c1 |  | 139% (active) |
| S=c1nc(Cc2ccc(Cl)cc2)[nH]c2ccccc12 |  | 372% (active) |
| CC1CN(c2nc(-c3ccc(Br)cc3)nnc2-c2ccccc2)CC(C)N1 (stereo not given) | inactive |  |
| CCCCn1c(SCC(=O)/C(C#N)=C(\C)N)nc2ccccc2c1=O | inactive |  |
| CSC(=S)N/N=C/c1ccccc1 |  | 245% (active) |
| COc1ccc(NS(=O)(=O)c2ccc(N/N=C(\C)c3ccncc3)c([N+](=O)[O-])c2)cc1 | inactive |  |
| COc1ccc(C)cc1-n1c(C)cc(C=O)c1C | inactive |  |

| SMILES | outcome | activation |
| --- | --- | --- |
| O=C(NC(=S)Nc1ccccc1N1CCCCC1)c1ccc(F)cc1Cl | inactive |  |
| COc1cccc(C(=O)COc2ccc(NC(=O)c3ccccc3)cc2)c1 | inactive |  |
| CC(Oc1ccc(Br)cc1)C(=O)Nc1ccc(S(=O)(=O)N(C)C2CCN(C)CC2)cc1 (stereo not given) |  | 626% (active) |
| C/C(=N\NC(=O)c1cc2ccccc2cc1O)c1ccccn1 |  | 157% (active) |
| CCNC(=S)Nc1nc2c(cc1C(=O)OCC)CCCC2 |  | 140% (active) |
| O=c1ccc(-c2ccc(S(=O)(=O)Nc3ccccc3)o2)n[nH]1 | inactive |  |
| COc1ccc(CN2C(=O)C(O)(CC(=O)c3ccc4c(c3)OCO4)c3ccccc32)cc1OC (stereo not given) | inactive |  |
| Cc1cccc(NC(=S)NNC(=O)c2cc3c(s2)CCC(C)C3)c1C (stereo not given) |  | 192% (active) |
| CC(/C=N/NC(=O)c1cc(-c2cccs2)[nH]n1)=C\c1ccccc1 |  | 184% (active) |
| CC1CCCCN1C(=S)NC(=O)c1cccs1 (stereo not given) | inactive |  |
| O=C(Nc1nc2c(F)cc(F)cc2s1)C1COc2ccccc2O1 (stereo not given) |  | 142% (active) |
| O=C(CN1C(=O)COc2ccccc21)N(Cc1cccnc1)Cc1cccc(F)c1 | inactive |  |
| CCc1nnc(NC(=O)c2ccc(S(=O)(=O)N(CC)Cc3ccccc3)cc2)o1 |  | 254% (active) |
| CCOC(=O)Cn1c(=S)[nH]c2c(oc3ccc(Cl)cc32)c1=O |  | 226% (active) |
| CCOC(=O)c1cccc(C(=O)Nc2nc3ccc(OC)cc3s2)n1 | inactive |  |
| CCC/C=N/NC(=O)c1[nH]c2c([N+](=O)[O-])cccc2c1C | inactive |  |
| Cc1ccc(C(=O)N2CCNC(=O)C2CC(=O)Nc2ccc(F)cc2)cc1C (stereo not given) | inactive |  |
| COc1ccc(C(=O)c2ccc(OC)c(N)c2)cc1N |  | 162% (active) |
| CCCCNC(=S)NC(=O)c1ccc([N+](=O)[O-])cc1 |  | 168% (active) |
| Cc1ccc(-c2nc(N)s[n+]2-c2ccccc2)cc1 |  | 187% (active) |

molecular target: Potassium voltage-gated channel subfamily KQT member 1 (Homo sapiens) (UniProt P51787); assay: KCNQ1 potassium channel potentiators, confirmation, FluxOR thallium flux, CHO cells, duplicates (AID 493007;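 active = potentiation averaged over duplicate wells exceeding buffer-only control mean by more than 3 SD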;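 for outcome: cells depolarized by a potassium plus thallium sulfate stimulus after compound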); settings: KCNQ1 cell line, FluxOR thallium flux fluorescence, at 10 µM; active compounds read high, % of reference activator effect, buffer zero
Sequence (P51787 whole entry, looked up): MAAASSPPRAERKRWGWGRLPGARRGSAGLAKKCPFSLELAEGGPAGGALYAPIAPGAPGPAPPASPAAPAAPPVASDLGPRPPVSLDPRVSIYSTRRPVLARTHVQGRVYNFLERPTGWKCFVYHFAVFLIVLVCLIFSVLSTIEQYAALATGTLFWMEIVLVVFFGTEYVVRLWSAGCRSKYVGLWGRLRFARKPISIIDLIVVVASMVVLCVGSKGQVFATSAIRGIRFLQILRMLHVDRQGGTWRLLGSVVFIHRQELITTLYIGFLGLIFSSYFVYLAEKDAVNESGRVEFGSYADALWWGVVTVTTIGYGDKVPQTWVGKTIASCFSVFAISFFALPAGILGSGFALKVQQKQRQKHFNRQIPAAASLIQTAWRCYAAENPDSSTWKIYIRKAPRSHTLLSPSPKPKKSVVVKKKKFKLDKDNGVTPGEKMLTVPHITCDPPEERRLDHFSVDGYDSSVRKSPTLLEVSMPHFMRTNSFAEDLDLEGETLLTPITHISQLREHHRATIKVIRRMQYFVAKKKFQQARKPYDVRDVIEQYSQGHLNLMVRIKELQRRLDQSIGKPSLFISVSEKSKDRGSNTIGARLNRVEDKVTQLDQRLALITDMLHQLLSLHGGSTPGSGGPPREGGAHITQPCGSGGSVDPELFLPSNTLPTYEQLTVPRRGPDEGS
How it was run: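 material = CHO cells stably expressing the KCNQ1 potassium channel | repeats = duplicate wells per compound | measure = percent activation between buffer and R-L3 responses | signal = FluxOR thallium-flux fluorescence, kinetic read | schedule = FluxOR dye loading 90 min, compound exposure 20 min, room temperature | control set = buffer and R-L3 controls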

| SMILES | outcome | potentiation |
| --- | --- | --- |
| CCOC(=O)c1sc(C)nc1C1CCN(C(=O)OCC)CC1 | inactive |  |
| NNc1nc2ccc(Cl)cc2s1 | inactive |  |
| Cc1cccc(C(=O)Oc2csc(=S)n2C(=O)c2cccc(C)c2)c1 |  | 27% (active) |
| CCOC(=O)C(C)Oc1cccc2c(=O)n(CC(=O)NCc3ccc4c(c3)OCO4)ccc12 (stereo not given) | inactive |  |
| Cc1noc(C)c1COc1ccc(CC(=O)NCc2ccccc2)cc1 | inactive |  |
| CCOC(=O)c1cnc(SCC(=O)Nc2nc(C)c(C)s2)nc1N | inactive |  |
| O=C(COC(=O)C1C2CC3OC(=O)C1C3C2)Nc1ccc(Cl)cc1 (stereo not given) | inactive |  |
| Cc1ccc(C(=O)Nc2nnn(C)n2)cc1 | inactive |  |
| O=C(NC(=S)N1CCN(C/C=C/c2ccccc2)CC1)c1ccc(F)cc1 |  | 74% (active) |
| Cn1c(=O)c2c(SC3CCCC3)nc(C3CC3)nc2n(C)c1=O | inactive |  |
| CC(C)(C)c1ccc(C(=O)NC(=S)Nc2nc3c(s2)CCCC3)cc1 |  | 91% (active) |
| CCOC(=O)c1c(N2C(=O)Nc3ccccc3N2O)n[nH]c1-c1cccc(Cl)c1 | inactive |  |
| Cc1c(CN(C)C)c2c(n1C)C(=O)c1ccc(Br)cc1-2 |  | 53% (active) |
| COc1ccc(N2CCN(C(=S)NC(=O)c3cccs3)CC2)c([N+](=O)[O-])c1 |  | 74.5% (active) |
| S=c1nc(Cc2ccc(Cl)cc2)[nH]c2ccccc12 |  | 148% (active) |
| CC1CN(c2nc(-c3ccc(Br)cc3)nnc2-c2ccccc2)CC(C)N1 (stereo not given) | inactive |  |
| CCCCn1c(SCC(=O)/C(C#N)=C(\C)N)nc2ccccc2c1=O | inactive |  |
| CSC(=S)N/N=C/c1ccccc1 |  | 48.5% (active) |
| COc1ccc(NS(=O)(=O)c2ccc(N/N=C(\C)c3ccncc3)c([N+](=O)[O-])c2)cc1 | inactive |  |
| COc1ccc(C)cc1-n1c(C)cc(C=O)c1C |  | 44% (active) |

| SMILES | outcome | potentiation |
| --- | --- | --- |
| O=C(NC(=S)Nc1ccccc1N1CCCCC1)c1ccc(F)cc1Cl |  | 49.5% (active) |
| COc1cccc(C(=O)COc2ccc(NC(=O)c3ccccc3)cc2)c1 | inactive |  |
| CC(Oc1ccc(Br)cc1)C(=O)Nc1ccc(S(=O)(=O)N(C)C2CCN(C)CC2)cc1 (stereo not given) |  | 190% (active) |
| C/C(=N\NC(=O)c1cc2ccccc2cc1O)c1ccccn1 |  | 38.5% (active) |
| CCNC(=S)Nc1nc2c(cc1C(=O)OCC)CCCC2 |  | 35% (active) |
| O=c1ccc(-c2ccc(S(=O)(=O)Nc3ccccc3)o2)n[nH]1 | inactive |  |
| COc1ccc(CN2C(=O)C(O)(CC(=O)c3ccc4c(c3)OCO4)c3ccccc32)cc1OC (stereo not given) | inactive |  |
| Cc1cccc(NC(=S)NNC(=O)c2cc3c(s2)CCC(C)C3)c1C (stereo not given) |  | 55.5% (active) |
| CC(/C=N/NC(=O)c1cc(-c2cccs2)[nH]n1)=C\c1ccccc1 |  | 116% (active) |
| CC1CCCCN1C(=S)NC(=O)c1cccs1 (stereo not given) | inactive |  |
| O=C(Nc1nc2c(F)cc(F)cc2s1)C1COc2ccccc2O1 (stereo not given) |  | 68.5% (active) |
| O=C(CN1C(=O)COc2ccccc21)N(Cc1cccnc1)Cc1cccc(F)c1 | inactive |  |
| CCc1nnc(NC(=O)c2ccc(S(=O)(=O)N(CC)Cc3ccccc3)cc2)o1 |  | 107% (active) |
| CCOC(=O)Cn1c(=S)[nH]c2c(oc3ccc(Cl)cc32)c1=O |  | 36% (active) |
| CCOC(=O)c1cccc(C(=O)Nc2nc3ccc(OC)cc3s2)n1 | inactive |  |
| CCC/C=N/NC(=O)c1[nH]c2c([N+](=O)[O-])cccc2c1C | inactive |  |
| Cc1ccc(C(=O)N2CCNC(=O)C2CC(=O)Nc2ccc(F)cc2)cc1C (stereo not given) |  | 37.5% (active) |
| COc1ccc(C(=O)c2ccc(OC)c(N)c2)cc1N |  | 38.5% (active) |
| CCCCNC(=S)NC(=O)c1ccc([N+](=O)[O-])cc1 |  | 29% (active) |
| Cc1ccc(-c2nc(N)s[n+]2-c2ccccc2)cc1 |  | 157% (active) |
